Calls of active or inactive are those of the source. The calls are words filed in the database; no cut-off is given here.
Legend:
THP-1 = experiment: Cytotoxicity against human THP1 cells assessed as decrease in viable cells after 72 hrs by MTT assay; assay type: cell-based; conditions: thp-1, 72 h
Outline: (§1)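 THP-1-derived macrophages exposed to compounds for 72 h, tested at 100 μM or in dose-response; viability read by MTT colorimetric assay.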

Cytochrome P450 2C9 = Cytochrome P450 2C9 (Homo sapiens, UniProt P11712); experiment: Inhibition of human microsomal CYP2C9 expressed in baculovirus infected BTI-TN-5B1-4 cells incubated for 30 mins by luciferase assay
Cytochrome P450 3A4 = Cytochrome P450 3A4 (Homo sapiens, UniProt P08684); experiment: Inhibition of human microsomal CYP3A4 expressed in baculovirus infected BTI-TN-5B1-4 cells incubated for 30 mins by luciferase assay; assay type: ADME
U2OS = experiment: Cytotoxicity against human U2OS cells assessed as decrease in viable cells after 72 hrs by cell number count in anti-T. cruzi high content imaging assay; conditions: u2os, 72 h
Trypanosoma brucei [1] = experiment: Antitrypanosomal activity against Trypanosoma brucei Lister 427 bloodstream form at 4 uM after 72 hrs by resazurin dye-based assay relative to control; assay type: functional
Trypanosoma brucei [2] = experiment: Antitrypanosomal activity against Trypanosoma brucei Lister 427 bloodstream form assessed as parasite growth inhibition at 50 uM after 72 hrs by SYBR Green assay relative to control; assay type: functional; conditions: Lister 427, 72 h, read-out: GI
Leishmania infantum = experiment: Antileishmanial activity against Leishmania infantum amastigote form assessed as parasite growth inhibition at 50 uM after 72 hrs by steady-Glo reagent based assay relative to control; assay type: functional; conditions: read-out: GI
Outline: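 Intramacrophage L. infantum amastigotes in THP-1-derived macrophages, tested at 50 μM or in dose-response. Plates held 72 h at 37 °C, 5% CO2. Medium was replaced by PBS, macrophages lysed, and parasites read by Steady-Glo luminescence. High-content imaging gave host cell number, infection ratio (infected/total cells) and parasites per infected cell. Values are means of at least two independent experiments.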

Trypanosoma cruzi = experiment: Antitrypanosomal activity against Trypanosoma cruzi amastigote form infected in human U2OS cells assessed as parasite growth inhibition at 50 uM after 72 hrs relative to control; assay type: functional; conditions: read-out: GI
Outline: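 U2OS monolayers grown for 24 h, then infected with tissue-derived trypomastigotes of T. cruzi Y strain. Compounds were added 24 h after infection at 50 μM (single-point) or in dose-response, with 72 h exposure. Plates were fixed, stained and analysed by high-content imaging; activity was normalized to infected and non-infected controls. Means of at least two experiments; benznidazole as reference.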

Trypanosoma brucei [3] = experiment: Antitrypanosomal activity against Trypanosoma brucei Lister 427 bloodstream form at 10 uM after 72 hrs by resazurin dye-based assay relative to control; assay type: functional
Trypanosoma brucei [4] = experiment: Potentiation of methotrexate-induced antitrypanosomal activity against Trypanosoma brucei Lister 427 bloodstream form at 10 uM after 72 hrs by resazurin dye-based assay relative to control; assay type: functional
CYP1A2 = target: T1, CYP1A2 (Homo sapiens, UniProt P05177); experiment: Inhibition of human microsomal CYP1A2 expressed in baculovirus infected BTI-TN-5B1-4 cells at 10 uM incubated for 30 mins by luciferase assay relative to control; assay type: ADME
T1 sequence (P05177 whole entry): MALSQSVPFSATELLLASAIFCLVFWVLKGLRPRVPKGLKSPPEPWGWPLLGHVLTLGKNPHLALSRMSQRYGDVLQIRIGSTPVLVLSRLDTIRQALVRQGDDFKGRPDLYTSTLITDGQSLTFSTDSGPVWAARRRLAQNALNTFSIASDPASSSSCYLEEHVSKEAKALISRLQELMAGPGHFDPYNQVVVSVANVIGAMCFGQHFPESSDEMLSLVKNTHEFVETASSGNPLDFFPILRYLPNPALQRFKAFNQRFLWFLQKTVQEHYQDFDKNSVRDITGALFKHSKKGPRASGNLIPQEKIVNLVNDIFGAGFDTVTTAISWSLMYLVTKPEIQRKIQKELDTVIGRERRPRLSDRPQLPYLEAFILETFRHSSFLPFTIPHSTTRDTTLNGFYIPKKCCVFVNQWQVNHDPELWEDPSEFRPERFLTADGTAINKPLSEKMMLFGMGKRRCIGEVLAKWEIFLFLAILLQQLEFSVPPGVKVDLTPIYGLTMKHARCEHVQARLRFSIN
Outline: (§2)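 CYP1A2, 2C9, 2C19, 2D6 and 3A4 in microsomes from baculovirus-infected insect cells, each with a P450-Glo luminogenic substrate. Inhibition read as loss of light; single-point at 10 μM, triplicate.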

Trypanosoma brucei [5] = experiment: Potentiation of methotrexate-induced antitrypanosomal activity against Trypanosoma brucei Lister 427 bloodstream form at 10 uM after 72 hrs by resazurin dye-based assay; assay type: functional
hERG (KCNH2) = hERG (KCNH2) (Homo sapiens, UniProt Q12809); experiment: Inhibition of human ERG at 10 uM incubated for 2 hrs by fluorescence polarisation assay relative to control
CYP2C9 = CYP2C9 (Homo sapiens, UniProt P11712); experiment: Inhibition of human microsomal CYP2C9 expressed in baculovirus infected BTI-TN-5B1-4 cells at 10 uM incubated for 30 mins by luciferase assay relative to control; assay type: ADME; outline: as §2
CYP2C19 = CYP2C19 (Homo sapiens, UniProt P33261); experiment: Inhibition of human microsomal CYP2C19 expressed in baculovirus infected BTI-TN-5B1-4 cells at 10 uM incubated for 30 mins by luciferase assay relative to control; assay type: ADME; outline: as §2
CYP2D6 = CYP2D6 (Homo sapiens, UniProt P10635); experiment: Inhibition of human microsomal CYP2D6 expressed in baculovirus infected BTI-TN-5B1-4 cells at 10 uM incubated for 30 mins by luciferase assay relative to control; assay type: ADME; outline: as §2
CYP3A4 = CYP3A4 (Homo sapiens, UniProt P08684); experiment: Inhibition of human microsomal CYP3A4 expressed in baculovirus infected BTI-TN-5B1-4 cells at 10 uM incubated for 30 mins by luciferase assay relative to control; assay type: ADME; outline: as §2
Aurora kinase B = Aurora kinase B (Homo sapiens, UniProt Q96GD4); experiment: Inhibition of recombinant full-length human aurora B kinase expressed in baculovirus system at 10 uM using MBP as substrate incubated for 45 mins by ADP-glo kinase assay; conditions: probe MBP
Outline: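 Aurora B activity measured as ADP formation via coupled luciferase ADP-Glo luminescence; single-point at 10 μM, triplicate.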

[6] = Cytotoxicity against human 786-O cells assessed as inhibition of mitochondrial viability at 10 uM after 6 hrs by CMXRos staining based assay relative to control; assay type: cell-based, 786-0; conditions: read-out: INH
Outline: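 Mitochondrial toxicity monitored by MitoTracker Red CMXRos uptake and high-content imaging; compound at 10 μM, triplicate.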

[7] = Cytotoxicity against human THP1 cells assessed as viable cells at 100 uM after 72 hrs by MTT assay relative to control; assay type: cell-based, THP-1; conditions: read-out: Activity; outline: as §1
[8] = Cytotoxicity against human U2OS cells assessed as viable cells at 50 uM after 72 hrs by MTT assay relative to control; assay type: cell-based; conditions: read-out: Activity
[9] = target: T2, Pteridine reductase, putative (Trypanosoma brucei) (UniProt Q581W1); experiment: Inhibition of Trypanosoma brucei PTR1 at 50 uM using H2B as substrate in presence of NADPH by photometric analysis relative to control
T2 sequence (whole entry): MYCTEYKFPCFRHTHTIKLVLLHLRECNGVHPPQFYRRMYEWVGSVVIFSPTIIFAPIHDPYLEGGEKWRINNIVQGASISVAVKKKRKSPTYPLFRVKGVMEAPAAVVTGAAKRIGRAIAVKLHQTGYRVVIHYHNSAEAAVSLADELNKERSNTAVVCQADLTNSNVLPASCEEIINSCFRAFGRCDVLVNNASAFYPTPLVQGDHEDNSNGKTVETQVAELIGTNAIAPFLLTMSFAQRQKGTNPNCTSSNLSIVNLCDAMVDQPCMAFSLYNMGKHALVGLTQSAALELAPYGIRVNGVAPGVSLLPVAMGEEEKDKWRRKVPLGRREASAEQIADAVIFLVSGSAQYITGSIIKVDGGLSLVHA

[10] = target: T3, Pteridine reductase 1 (Leishmania major) (UniProt Q01782); experiment: Inhibition of Leishmania major PTR1 at 50 uM using H2B as substrate in presence of NADPH by photometric analysis relative to control
T3 sequence (whole entry): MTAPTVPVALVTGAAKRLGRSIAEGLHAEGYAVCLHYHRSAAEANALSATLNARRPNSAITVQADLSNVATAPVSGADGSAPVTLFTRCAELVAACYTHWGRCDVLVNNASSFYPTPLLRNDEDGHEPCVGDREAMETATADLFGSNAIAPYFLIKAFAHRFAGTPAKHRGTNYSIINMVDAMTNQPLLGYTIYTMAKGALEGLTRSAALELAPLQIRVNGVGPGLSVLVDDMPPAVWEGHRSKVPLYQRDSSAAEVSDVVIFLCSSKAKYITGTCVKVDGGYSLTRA

[11] = Cytotoxicity against human A549 cells assessed as growth inhibition at 10 uM after 48 hrs by CellTiter-Glo assay relative to control; values are per cent of control; conditions: A549 cells
WI-38 = experiment: Cytotoxicity against human WI38 cells assessed as growth inhibition at 10 uM after 48 hrs by CellTiter-Glo assay relative to control; values are per cent of control; conditions: wi-38, 48 h, 10 µM

hERG (KCNH2), sequence (Q12809 whole entry): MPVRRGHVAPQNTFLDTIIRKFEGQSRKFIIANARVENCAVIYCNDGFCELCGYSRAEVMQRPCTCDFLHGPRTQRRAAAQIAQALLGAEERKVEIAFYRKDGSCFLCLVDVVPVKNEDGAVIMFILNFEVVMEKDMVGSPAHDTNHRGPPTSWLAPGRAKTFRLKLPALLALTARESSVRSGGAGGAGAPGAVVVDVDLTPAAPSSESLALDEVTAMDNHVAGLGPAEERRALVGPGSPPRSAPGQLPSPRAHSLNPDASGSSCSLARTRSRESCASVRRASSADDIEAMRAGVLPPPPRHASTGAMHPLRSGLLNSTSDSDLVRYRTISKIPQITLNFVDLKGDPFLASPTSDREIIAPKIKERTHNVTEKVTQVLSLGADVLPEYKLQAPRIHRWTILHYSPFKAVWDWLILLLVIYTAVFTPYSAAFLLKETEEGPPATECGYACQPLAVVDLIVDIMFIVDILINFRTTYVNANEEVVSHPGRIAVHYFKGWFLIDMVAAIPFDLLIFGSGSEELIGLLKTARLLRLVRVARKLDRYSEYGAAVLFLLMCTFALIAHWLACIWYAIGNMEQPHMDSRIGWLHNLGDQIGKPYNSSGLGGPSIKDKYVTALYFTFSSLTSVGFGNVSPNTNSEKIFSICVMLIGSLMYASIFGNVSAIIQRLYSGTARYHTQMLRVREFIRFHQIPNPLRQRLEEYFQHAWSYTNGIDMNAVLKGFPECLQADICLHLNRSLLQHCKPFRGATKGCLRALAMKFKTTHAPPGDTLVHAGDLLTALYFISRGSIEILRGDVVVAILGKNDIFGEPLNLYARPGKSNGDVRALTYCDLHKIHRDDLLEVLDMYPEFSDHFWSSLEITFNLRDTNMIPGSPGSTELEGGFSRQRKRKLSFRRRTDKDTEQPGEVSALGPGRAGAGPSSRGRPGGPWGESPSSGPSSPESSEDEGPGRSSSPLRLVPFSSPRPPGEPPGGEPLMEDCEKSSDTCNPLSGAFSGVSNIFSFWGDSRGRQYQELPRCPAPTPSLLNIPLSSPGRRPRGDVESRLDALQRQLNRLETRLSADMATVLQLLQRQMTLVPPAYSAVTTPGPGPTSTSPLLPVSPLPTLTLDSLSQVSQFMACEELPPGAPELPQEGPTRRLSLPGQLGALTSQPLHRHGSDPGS
CYP2D6, sequence (P10635 whole entry): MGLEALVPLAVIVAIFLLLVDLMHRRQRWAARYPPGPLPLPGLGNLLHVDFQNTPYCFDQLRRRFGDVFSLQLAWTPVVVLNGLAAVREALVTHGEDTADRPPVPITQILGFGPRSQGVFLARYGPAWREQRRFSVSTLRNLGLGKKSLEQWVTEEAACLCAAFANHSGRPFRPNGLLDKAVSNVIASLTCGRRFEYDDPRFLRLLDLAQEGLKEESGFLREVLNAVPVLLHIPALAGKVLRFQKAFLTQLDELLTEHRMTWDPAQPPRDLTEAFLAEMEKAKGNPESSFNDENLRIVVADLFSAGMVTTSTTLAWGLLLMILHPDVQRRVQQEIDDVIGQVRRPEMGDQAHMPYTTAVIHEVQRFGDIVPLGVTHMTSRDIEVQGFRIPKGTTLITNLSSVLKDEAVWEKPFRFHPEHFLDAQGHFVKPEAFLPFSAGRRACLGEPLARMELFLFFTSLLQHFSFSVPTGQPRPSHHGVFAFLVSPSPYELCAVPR
CYP2C19, sequence (P33261 whole entry): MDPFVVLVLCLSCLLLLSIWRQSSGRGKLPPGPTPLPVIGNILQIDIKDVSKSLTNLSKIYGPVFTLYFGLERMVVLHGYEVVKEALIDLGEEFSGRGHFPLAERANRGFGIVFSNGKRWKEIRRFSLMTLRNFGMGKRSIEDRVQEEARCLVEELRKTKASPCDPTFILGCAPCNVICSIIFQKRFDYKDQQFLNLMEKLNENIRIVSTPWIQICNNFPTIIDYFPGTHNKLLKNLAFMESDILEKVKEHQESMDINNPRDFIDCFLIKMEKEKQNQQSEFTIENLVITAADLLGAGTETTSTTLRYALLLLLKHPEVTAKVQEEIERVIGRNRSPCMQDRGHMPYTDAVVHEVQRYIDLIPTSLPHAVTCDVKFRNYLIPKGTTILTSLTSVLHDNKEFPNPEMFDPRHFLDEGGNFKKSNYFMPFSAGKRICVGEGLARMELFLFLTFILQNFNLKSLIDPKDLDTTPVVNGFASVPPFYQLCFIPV
CYP2C9, sequence (P11712 whole entry): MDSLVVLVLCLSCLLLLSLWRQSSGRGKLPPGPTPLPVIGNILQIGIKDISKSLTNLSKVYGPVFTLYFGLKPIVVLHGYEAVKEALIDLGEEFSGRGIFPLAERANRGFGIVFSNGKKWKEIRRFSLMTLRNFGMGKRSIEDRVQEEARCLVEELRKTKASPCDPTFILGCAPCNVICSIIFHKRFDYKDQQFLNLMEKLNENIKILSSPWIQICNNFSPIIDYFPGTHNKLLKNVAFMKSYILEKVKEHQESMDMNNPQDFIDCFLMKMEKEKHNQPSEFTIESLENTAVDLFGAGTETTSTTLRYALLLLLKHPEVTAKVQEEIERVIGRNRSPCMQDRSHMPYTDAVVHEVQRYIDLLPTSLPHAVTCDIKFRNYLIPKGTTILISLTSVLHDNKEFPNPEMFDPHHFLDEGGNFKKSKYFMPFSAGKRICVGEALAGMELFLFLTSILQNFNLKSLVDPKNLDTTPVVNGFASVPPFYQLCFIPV
Cytochrome P450 2C9, sequence (P11712 whole entry): as above
Cytochrome P450 3A4, sequence (P08684 whole entry): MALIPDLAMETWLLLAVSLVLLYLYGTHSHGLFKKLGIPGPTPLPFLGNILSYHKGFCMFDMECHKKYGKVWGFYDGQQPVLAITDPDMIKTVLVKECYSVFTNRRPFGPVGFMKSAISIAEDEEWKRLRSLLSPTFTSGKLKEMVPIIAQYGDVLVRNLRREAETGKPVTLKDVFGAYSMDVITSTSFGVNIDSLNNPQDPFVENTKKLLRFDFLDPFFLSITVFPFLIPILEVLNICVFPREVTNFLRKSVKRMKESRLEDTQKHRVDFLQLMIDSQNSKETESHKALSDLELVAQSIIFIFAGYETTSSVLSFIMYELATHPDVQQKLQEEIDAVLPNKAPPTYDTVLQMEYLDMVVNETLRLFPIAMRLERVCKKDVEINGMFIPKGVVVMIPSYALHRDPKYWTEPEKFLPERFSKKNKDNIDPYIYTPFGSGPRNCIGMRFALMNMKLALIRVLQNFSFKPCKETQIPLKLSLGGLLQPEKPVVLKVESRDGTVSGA
CYP3A4, sequence (P08684 whole entry): as above
Aurora kinase B, sequence (Q96GD4 whole entry): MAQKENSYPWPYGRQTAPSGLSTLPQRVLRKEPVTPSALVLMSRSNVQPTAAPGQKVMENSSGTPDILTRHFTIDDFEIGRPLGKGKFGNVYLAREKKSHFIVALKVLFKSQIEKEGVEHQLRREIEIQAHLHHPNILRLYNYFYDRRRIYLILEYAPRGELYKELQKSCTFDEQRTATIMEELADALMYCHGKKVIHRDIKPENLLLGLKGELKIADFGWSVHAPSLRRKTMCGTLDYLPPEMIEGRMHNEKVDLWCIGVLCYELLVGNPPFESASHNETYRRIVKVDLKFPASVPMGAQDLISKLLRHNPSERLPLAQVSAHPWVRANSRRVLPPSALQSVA

In the case of `O=C(Cn1ccnc1[N+](=O)[O-])NCc1ccccc1` [BENZNIDAZOLE], the CC50 (THP-1) is reported as “Non-Toxic”, the IC50 (Cytochrome P450 2C9) is reported as > 100 µM and the IC50 (Cytochrome P450 3A4) is reported as 98.2 µM. For the same compound, the CC50 (U2OS) was “Non-Toxic”.

In the case of `CN(Cc1cnc2nc(N)nc(N)c2n1)c1ccc(C(=O)N[C@@H](CCC(=O)O)C(=O)O)cc1` [METHOTREXATE], the Activity (Trypanosoma brucei [1]) is reported as 24.25%.

Work on `CN(C)c1ccc(/C=N/N=C(/N)S)c2ccccc12` yielded an inhibition of growth at 50 µM (Trypanosoma brucei [2]) of 6.33%, an inhibition of growth at 50 µM (Leishmania infantum) of 58.3% and an inhibition of growth at 50 µM (Trypanosoma cruzi) of 8.05%. It also gave an Activity (Trypanosoma brucei [3]) of 26.17%, an Activity (Trypanosoma brucei [4]) of 63.83% and an inhibition at 0.5 h, 10 µM (CYP1A2) of 98.4%. The PF (Trypanosoma brucei [5]) was 1.27, the inhibition at 2 h, 10 µM (hERG (KCNH2)) was 43% and the inhibition at 0.5 h, 10 µM (CYP2C9) was 10%. It also gave an inhibition at 0.5 h, 10 µM (CYP2C19) of 21.7%, an inhibition at 0.5 h, 10 µM (CYP2D6) of 57.9% and an inhibition at 0.5 h, 10 µM (CYP3A4) of 22.8%. For the same compound, the inhibition at 0.75 h, 10 µM (Aurora kinase B) was 0.89%, the cytotoxicity at 6 h, 10 µM [6] was -1.7% and the viability at 72 h, 100 µM [7] was 9.31%. The viability at 72 h, 50 µM [8] was 99.5%, the inhibition [9] was “inactive” and the inhibition [10] was 5.85%. For the same compound, the cell growth (% of control) at 48 h, 10 µM [11] was 122% and the “cell growth (% of control)” value (WI-38) was 162.08%.

From ChEMBL document CHEMBL4196006, “Aryl thiosemicarbazones for the treatment of trypanosomatidic infections” (Eur J Med Chem, 2018)
